According to ChEMBL document CHEMBL4118021, “Studies of TAK1-centered polypharmacology with novel covalent TAK1 inhibitors” (Bioorg Med Chem, 2017):
Each block holds one compound with its values, some of them ahead of it. The source made the active and inactive calls. The rule behind the calls is not given here.

Legend:
NCI-H23 [1] = test: Antiproliferative activity against human NCI-H23 cells harboring KRAS G12C mutant at; assay type: functional, cell-based
NCI-H358 [2] = test: Antiproliferative activity against human NCI-H358 cells harboring KRAS G12C mutant at; assay type: functional, cell-based
[3] = target: T1, Mitogen-activated protein kinase kinase kinase 7 (Homo sapiens, UniProt O43318); test: Inhibition of TAK1 (unknown origin) by LanthaScreen assay
T1 sequence (O43318 whole entry): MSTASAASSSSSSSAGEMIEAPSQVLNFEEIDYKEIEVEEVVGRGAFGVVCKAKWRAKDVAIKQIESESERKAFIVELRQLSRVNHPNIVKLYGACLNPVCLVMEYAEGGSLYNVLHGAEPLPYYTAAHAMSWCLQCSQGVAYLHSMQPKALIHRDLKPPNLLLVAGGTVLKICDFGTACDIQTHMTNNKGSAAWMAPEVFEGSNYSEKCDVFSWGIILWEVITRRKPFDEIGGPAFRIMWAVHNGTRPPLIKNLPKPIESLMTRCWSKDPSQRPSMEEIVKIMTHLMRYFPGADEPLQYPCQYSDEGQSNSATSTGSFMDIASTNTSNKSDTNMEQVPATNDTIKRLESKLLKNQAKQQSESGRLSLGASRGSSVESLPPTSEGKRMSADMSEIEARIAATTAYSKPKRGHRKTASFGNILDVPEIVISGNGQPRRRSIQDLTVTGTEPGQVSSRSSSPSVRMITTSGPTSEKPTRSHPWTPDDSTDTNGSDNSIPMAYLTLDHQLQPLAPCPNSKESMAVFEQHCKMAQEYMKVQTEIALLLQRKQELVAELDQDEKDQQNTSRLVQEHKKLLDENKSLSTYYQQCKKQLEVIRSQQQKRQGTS

BaF3 [4] = test: Antiproliferative activity against mouse BA/F3 cells after 72 hrs by CellTiter-Glo assay; assay type: cell-based; conditions: BaF3, 72 h
BaF3 [5] = test: Antiproliferative activity against mouse BA/F3 cells harboring KRAS G12D mutant after 72 hrs by CellTiter-Glo assay; assay type: functional, cell-based; conditions: BaF3, 72 h
BaF3 [6] = test: Antiproliferative activity against mouse BA/F3 cells harboring KRAS G12D mutant after 72 hrs in presence of IL-3 by CellTiter-Glo assay; assay type: functional, cell-based; conditions: BaF3, 72 h
BaF3 [7] = test: Antiproliferative activity against mouse BA/F3 cells harboring NRAS G12D mutant after 72 hrs by CellTiter-Glo assay; assay type: functional, cell-based; conditions: BaF3, 72 h
How it was run: (§1)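 Ba/F3 parental or RAS-transformed cells were seeded at 1000 viable cells/well, without or with IL-3 as the line states, at 37 °C and 5% CO2. After 4 h, nine four-fold serial dilutions were added in triplicate (final 0.5–30,000 nM, 0.3% DMSO). DMSO wells served as 100% viability.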

BaF3 [8] = test: Antiproliferative activity against mouse BA/F3 cells harboring NRAS G12D mutant after 72 hrs in presence of IL-3 by CellTiter-Glo assay; assay type: functional, cell-based; conditions: BaF3, 72 h; how it was run: as §1
MOLM-14 = test: Antiproliferative activity against human MOLM14 cells harboring FLT3-ITD mutant at […] to […] nM after 72 hrs by CellTiter-Glo assay; assay type: functional, cell-based
[9] = target: Receptor-type tyrosine-protein kinase FLT3 (Homo sapiens, UniProt P36888); test: Inhibition of FLT3 (unknown origin)
NALM-6 = test: Antiproliferative activity against human NALM6 cells harboring NARS A146T mutant at […] to […] nM after 72 hrs by CellTiter-Glo assay; assay type: functional, cell-based
SW-620 = test: Antiproliferative activity against human SW620 cells harboring KRAS G12V mutant after 72 hrs by CellTiter-Glo assay; assay type: functional, cell-based; conditions: SW-620, 72 h
SK-CO-1 = test: Antiproliferative activity against human SKCO1 cells harboring KRAS G12V mutant after 72 hrs by CellTiter-Glo assay; assay type: functional, cell-based; conditions: SK-CO-1, 72 h
PANC-1 = test: Antiproliferative activity against human PANC1 cells harboring KRAS G12D mutant after 72 hrs by CellTiter-Glo assay; assay type: functional, cell-based; conditions: PANC-1, 72 h
ASPC1 = test: Antiproliferative activity against human AsPC1 cells harboring KRAS G12D mutant after 72 hrs by CellTiter-Glo assay; assay type: functional, cell-based; conditions: ASPC1, 72 h
[10] = Antiproliferative activity against human SW156 cells harboring wild type KRAS after 72 hrs by CellTiter-Glo assay; assay type: functional, cell-based
[11] = Antiproliferative activity against human URMC6 cells harboring wild type KRAS after 72 hrs by CellTiter-Glo assay; assay type: functional, cell-based
[12] = target: T2, Mitogen-activated protein kinase kinase kinase 7 (Homo sapiens) (UniProt O43318); test: Inhibition of biotin-labeled N-(2-(2-(2-(2-(4-(4-((4-((2-Acrylamidophenyl)amino)-5-chloropyrimidin-2-yl)amino)phenyl)piperazin-1-yl)ethoxy)ethoxy)ethoxy)ethyl)-5-((3aS,4S,6aR)-2-oxohexahydro-1H-thieno[3,4-d]imidazol-4-yl)pentanamide probe binding to TAK1 in human NCI-H358 cells at 10 uM after 6 hrs by immunoblot based competitive pull down assay; assay type: cell-based
T2 sequence (whole entry): T1 sequence (O43318 whole entry)
How it was run: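 H358 cells given 1 or 10 μM compound for 6 h, medium removed, cells rinsed twice with cold PBS and lysed in MPER buffer. Lysates incubated overnight at 4 °C with 1 μM biotinylated covalent probe, captured on streptavidin beads, and TAK1 recovery assessed by immunoblotting with anti-TAK1 antibody.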

NCI-H23 [13] = test: Antiproliferative activity against human NCI-H23 cells harboring KRAS G12C mutant after 72 hrs by CellTiter-Glo assay; assay type: functional, cell-based
How it was run: (§2)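 NCI-H23 or NCI-H358 cells seeded at 2000 cells/well and grown 48 h before drug. Varying doses were added and cells incubated 72 h. Viability was read as CellTiter-Glo luminescence, and growth-inhibition IC50 was calculated from dose-response curves.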

NCI-H358 [14] = test: Antiproliferative activity against human NCI-H358 cells harboring KRAS G12C mutant after 72 hrs by CellTiter-Glo assay; assay type: functional, cell-based; how it was run: as §2
[15] = target: T2, Mitogen-activated protein kinase kinase kinase 7 (Homo sapiens); test: Inhibition of TAK1 in RA patient-derived synovial fibroblasts assessed as inhibition of TNFalpha-induced cytokine secretion at 3 uM preincubated for 3 hrs followed by TNFalpha stimulation measured after 18 hrs by sandwich immunoassay
How it was run: (§3)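 Primary RA synovial fibroblasts (donor RA2159) seeded 1000 cells/well and grown ~24 h at 37 °C, 5% CO2. Starved overnight in basal medium, then ~4 h in basal medium with 0.1% BSA. Two adjacent wells pooled per replicate, in biological duplicate. Supernatants diluted 1:3 and run on Luminex 27-plex/21-plex sandwich immunoassays for 48 analytes, with spiked-ligand and mock-supernatant background controls.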

[16] = target: T2, Mitogen-activated protein kinase kinase kinase 7 (Homo sapiens); test: Inhibition of TAK1 in RA patient-derived synovial fibroblasts assessed as inhibition of IL-1alpha-induced cytokine secretion at 3 uM preincubated for 3 hrs followed by IL-1alpha stimulation measured after 18 hrs by sandwich immunoassay; how it was run: as §3
[17] = target: T2, Mitogen-activated protein kinase kinase kinase 7 (Homo sapiens); test: Inhibition of TAK1 in RA patient-derived synovial fibroblasts assessed as inhibition of poly(I:C)-induced cytokine secretion at 3 uM preincubated for 3 hrs followed by poly(I:C) stimulation measured after 18 hrs by sandwich immunoassay; how it was run: as §3
[18] = Increase in secretion of basic-FGF in TNFalpha activated RA patient-derived synovial fibroblasts at 0.6 to 3 uM preincubated for 3 hrs followed by TNFalpha stimulation measured after 18 hrs by sandwich immunoassay; conditions: human
How it was run: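 Primary RA patient synovial fibroblasts (donor RA2159) were seeded at 1000 cells/well, grown about 24 h, then starved overnight and again about 4 h in basal medium with 0.1% BSA. Cells were pre-incubated 3 h with inhibitor (0.6 or 3 μM) or DMSO, then stimulated 18 h with 10 ng/mL TNFα. Paired wells were pooled, in biological duplicate. Pooled supernatants were diluted 1:3 and read on Luminex bead sandwich immunoassays, with mock-medium background and spiked-ligand controls.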

HEL = test: Antiproliferative activity against human HEL cells at […] to […] nM after 72 hrs by CellTiter-Glo assay; assay type: functional, cell-based
U-937 = test: Antiproliferative activity against human U937 cells at […] to […] nM after 72 hrs by CellTiter-Glo assay; assay type: functional, cell-based

Sequence of Receptor-type tyrosine-protein kinase FLT3 (P36888 whole entry): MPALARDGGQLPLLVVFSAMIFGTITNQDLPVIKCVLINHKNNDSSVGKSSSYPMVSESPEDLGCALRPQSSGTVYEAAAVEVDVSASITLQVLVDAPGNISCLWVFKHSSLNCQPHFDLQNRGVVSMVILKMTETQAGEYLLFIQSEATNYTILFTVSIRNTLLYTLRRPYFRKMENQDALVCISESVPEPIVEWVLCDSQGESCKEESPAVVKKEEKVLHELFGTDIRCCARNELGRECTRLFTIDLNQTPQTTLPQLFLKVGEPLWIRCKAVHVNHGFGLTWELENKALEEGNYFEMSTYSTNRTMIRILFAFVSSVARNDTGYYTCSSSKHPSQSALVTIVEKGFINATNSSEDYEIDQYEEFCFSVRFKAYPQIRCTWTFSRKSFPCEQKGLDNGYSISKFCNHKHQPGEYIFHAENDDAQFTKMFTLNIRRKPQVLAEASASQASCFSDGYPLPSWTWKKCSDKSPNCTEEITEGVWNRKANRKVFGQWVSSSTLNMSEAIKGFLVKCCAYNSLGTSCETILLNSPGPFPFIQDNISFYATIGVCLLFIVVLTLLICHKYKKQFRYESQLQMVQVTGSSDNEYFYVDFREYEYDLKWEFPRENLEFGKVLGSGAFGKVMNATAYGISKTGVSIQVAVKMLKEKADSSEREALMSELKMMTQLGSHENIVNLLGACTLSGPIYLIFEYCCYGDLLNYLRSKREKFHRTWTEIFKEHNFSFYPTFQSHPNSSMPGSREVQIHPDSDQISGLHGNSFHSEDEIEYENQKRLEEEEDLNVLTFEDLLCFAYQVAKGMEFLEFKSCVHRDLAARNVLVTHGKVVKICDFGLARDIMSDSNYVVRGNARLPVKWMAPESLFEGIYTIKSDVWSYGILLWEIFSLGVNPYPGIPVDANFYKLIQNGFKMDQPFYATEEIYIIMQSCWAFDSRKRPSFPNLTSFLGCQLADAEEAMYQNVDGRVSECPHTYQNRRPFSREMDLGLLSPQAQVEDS

Structure (SMILES): N#CC[C@H](C1CCCC1)n1cc(-c2ncnc3[nH]ccc23)cn1
Activity (NCI-H23 [1]): Active
Activity (NCI-H358 [2]): Active

IC50 [3]: 5.1 nM
IC50 (BaF3 [4]): 274 nM
IC50 (BaF3 [5]): 28 nM
IC50 (BaF3 [6]): 93 nM
IC50 (BaF3 [7]): 10 nM
IC50 (BaF3 [8]): 61 nM
IC50 [9]: 0.63 nM
IC50 (SW-620): 767 nM
IC50 (SK-CO-1): 294 nM
IC50 (PANC-1): 1260 nM
IC50 (ASPC1): 1850 nM
inhibition [12]: Active
inhibition [15]: Active
inhibition [16]: Active
inhibition [17]: Active
Structure (SMILES): C=CC(=O)Nc1ccccc1Oc1nc(Nc2ccc(N3CCN(C)CC3)cc2)ncc1Cl
Activity (MOLM-14): Active
Activity (NALM-6): inactive
IC50 [10]: 2880 nM
IC50 [11]: 524 nM
Activity (NCI-H23 [13]): Active
Activity (NCI-H358 [14]): Active
Activity [18]: Toxic
Activity (HEL): inactive
Activity (U-937): Active
